Calls of active or inactive are those of the source. The calls are words filed in the database; no cut-off is given here.
How the values were obtained:
[1] = system: Primary photoreceptor cell; test: Neuroprotective activity in rd1 mouse Primary photoreceptor cells harboring loss of function mutation in Pde6b gene assessed as reduction in cell death at 50 uM administered at day 10 of differentiation and measured after 24 hrs by TUNEL assay; format: functional, cell-based
Summary of the method: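 Neurosphere-derived retinal stem cells from rd1 mouse eyes differentiated in vitro into photoreceptors. 50 µM compound or vehicle added on day 10; TUNEL on day 11 (24 h exposure), scored as TUNEL+/DAPI+ nuclei by fluorescence microscopy. ≥3 biological replicates, mean ± SD.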

[2] = system: 661W-A11; test: Neuroprotective activity against zaprinast induced mouse 661W-A11 cells assessed as increase in cell viability at 50 uM preincubated for 2 hrs followed by zaprinast addition at 200 uM and measured after 48 hrs by MTT assay; format: functional, cell-based; details: time 50.0 hrs
Summary of the method: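 661W-A11 cells seeded 6000/well; 24 h later pretreated 2 h with 50 µM compound, then 200 µM zaprinast 48 h with compound present. MTT 1 mg/mL for 90 min at 37 °C, formazan in isopropanol, OD 570 nm. Viability normalized to matched vehicle (H2O or DMSO) set at 100%. ≥3 biological replicates, mean ± SD.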

[3] = system: 661W-A11; test: Neuroprotective activity against zaprinast induced mouse 661W-A11 cells assessed as reduction in cell death at 50 uM preincubated for 2 hrs followed by zaprinast addition at 200 uM and measured after 48 hrs by TUNEL assay; format: functional, cell-based; details: time 50.0 hrs
Summary of the method: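 661W-A11 cells seeded 20,000/well; 2 h pretreatment with 50 µM compound, then 200 µM zaprinast 48 h. Fixed in 2% paraformaldehyde, permeabilized in citrate/0.1% Triton X-100 on ice, TUNEL (TMR red) 30 min at 37 °C, DAPI counterstain, fluorescence microscopy. Death = TUNEL+ cells/DAPI+ cells. ≥3 biological replicates, mean ± SD.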

[4] = Neuroprotective activity against zaprinast induced mouse 661W-A11 cells assessed as increase in cell viability at 1 to 1000 uM preincubated for 2 hrs followed by zaprinast addition at 200 uM and measured after 48 hrs by MTT assay relative to control; format: functional; details: dose 1-1000 µM, time 50 hrs
Summary of the method: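 661W-A11 rod-like cells (DMEM 1 mg/mL glucose, 10% FBS, 37 °C, 5% CO2) seeded 6000/well; next day pretreated 2 h with 1 µM–1 mM compound, then 200 µM zaprinast 48 h with compound present. MTT 1 mg/mL, 90 min at 37 °C, formazan in isopropanol, OD 570 nm. EC50 from dose–response curve; ≥3 biological replicates, mean ± SEM.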

[5] = Cytotoxicity against mouse 661W-A11 cells assessed as reduction in cell viability at 1 to 1000 uM incubated for 48 hrs by MTT assay; format: toxicity, cell-based; details: 661w-a11, 48 h, dose 1-1000 µM
Summary of the method: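 661W-A11 rod-like mouse photoreceptor line (1 mg/mL glucose DMEM, 10% FBS, 37 °C, 5% CO2), seeded 6000 cells/well; next day exposed to scaling concentrations (1 μM to 1 mM) for 48 h in H2O or DMSO vehicle, matched vehicle controls. MTT 1 mg/mL, 90 min at 37 °C; formazan dissolved in isopropanol, OD 570 nm; untreated cells set as 100% viability; at least three biological replicates.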

Row | Structure (SMILES) | Activity [1] | Activity [2] | Activity [3] | Activity [4] | Activity [5]
1 | O=c1c2nc(Br)n([C@@H]3O[C@@H]4CO[P@@]([O-])(=S)O[C@H]4[C@H]3O)c2nc2[nH]c(-c3ccccc3)cn12.[Na+] | Active | Active | Active | <=70% | –
2 | O=c1c2nc(Br)n([C@@H]3O[C@@H]4COP(=O)(O)O[C@H]4[C@H]3O)c2nc2[nH]c(-c3ccccc3)cn12 | – | inactive | inactive | – | –
3 | CCN(CC)CC.O=c1c2nc(Br)n([C@@H]3O[C@@H]4COP(=S)(S)O[C@H]4[C@H]3O)c2nc2[nH]c(-c3ccccc3)cn12 (some centres undefined) | Active | Active | Active | – | Non-Toxic
4 | CCN(CC)CC.O=c1c2nc(Br)n([C@@H]3O[C@@H]4CO[P@](O)(=S)O[C@H]4[C@H]3O)c2nc2[nH]c(-c3ccccc3)cn12 | Active | Active | Active | <=70% | –

— ChEMBL document CHEMBL5506026, “New Improved cGMP Analogues to Target Rod Photoreceptor Degeneration” (J Med Chem, 2024)
